Measured values as given in ChEMBL document CHEMBL1125626, “Synthesis and structure-activity relationship of new cephalosporins with amino heterocycles at C-7. Dependence of the antibacterial spectrum and beta-lactamase stability on the pKa of the C-7 heterocycle” (1991).
≈ marks a conversion by molar mass, not a printed value.

Tests used:
Escherichia coli [1] = assay: Minimum inhibitory concentration against Escherichia coli DC2 (inoculum, 10e4 cfu per spot); assay type: functional
Outline: (§1)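 MIC in µg/mL, determined in Jewell and Permain growth medium with spot inoculation at 10^4 cfu per spot. P99 is described as a constitutive type I lactamase producer.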

Escherichia coli [2] = assay: Minimum inhibitory concentration against Escherichia coli DCO (inoculum, 10e4 cfu per spot); assay type: functional; outline: as §1
Escherichia coli [3] = assay: Minimum inhibitory concentration against Escherichia coli A8 (inoculum, 10e5 cfu per spot); assay type: functional
Outline: (§2)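 MIC in µg/mL, determined in Jewell and Permain growth medium with spot inoculation at 10^5 cfu per spot.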

Enterobacter cloacae [4] = assay: Minimum inhibitory concentration against Enterobacter cloacae A13 (inoculum, 10e5 cfu per spot); assay type: functional; outline: as §2
Enterobacter cloacae [5] = assay: Minimum inhibitory concentration against Enterobacter cloacae P99 (inoculum, 10e4 cfu per spot); assay type: functional; outline: as §1
Klebsiella aerogenes [6] = assay: Minimum inhibitory concentration against Klebsiella aerogenes X5L (inoculum, 10e4 cfu per spot); assay type: functional; outline: as §1
Klebsiella aerogenes [7] = assay: Minimum inhibitory concentration against Klebsiella aerogenes X6 (inoculum, 10e4 cfu per spot); assay type: functional; outline: as §1
Klebsiella pneumoniae [8] = assay: Minimum inhibitory concentration against Klebsiella pneumoniae A24 (inoculum, 10e5 cfu per spot); assay type: functional; outline: as §2
Proteus mirabilis [9] = assay: Minimum inhibitory concentration against Proteus mirabilis A18(inoculum, 10e5 cfu per spot); assay type: functional; outline: as §2
Pseudomonas aeruginosa [10] = assay: Minimum inhibitory concentration against Pseudomonas aeruginosa A21 (inoculum, 10e5 cfu per spot); assay type: functional; outline: as §2
Staphylococcus aureus [11] = assay: Minimum inhibitory concentration against Staphylococcus aureus A4 (inoculum, 10e5 cfu per spot); assay type: functional; outline: as §2
Staphylococcus aureus [12] = assay: Minimum inhibitory concentration against Staphylococcus aureus A6 (inoculum, 10e5 cfu per spot); assay type: functional; outline: as §2
Streptococcus pyogenes = assay: Minimum inhibitory concentration against Streptococcus pyogenes (inoculum, 10e5 cfu per spot) A1; assay type: functional; outline: as §2
Serratia marcescens [13] = assay: Minimum inhibitory concentration against Serratia marcescens A16 (inoculum, 10e5 cfu per spot); assay type: functional; outline: as §2
Enterobacter cloacae [14] = assay: Minimum inhibitory concentration against Enterobacter cloacae P99 (inoculum, 10e4 cfu per spot)(type I lactamase producer); assay type: functional; outline: as §1
Escherichia coli [15] = assay: Minimum inhibitory concentration against Escherichia coli X4 (inoculum, 10e4 cfu per spot)
Proteus vulgaris [16] = assay: Minimum inhibitory concentration against Proteus vulgaris Pv9 (inoculum, 10e5 cfu per spot)
Escherichia coli [17] = assay: Minimum inhibitory concentration against Escherichia coli TEM X3 (inoculum, 10e4 cfu per spot)(TEM I type lactamase producer)
Enterobacter cloacae [18] = assay: Minimum inhibitory concentration against Enterobacter cloacae A13(inoculum, 10e5 cfu per spot). Parentheses value indicate inoculum, 10e2 cfu per spot; assay type: functional
Outline: (§3)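 MIC in µg/mL in Jewell and Permain growth medium. Each strain was spot-inoculated at 10^5 cfu per spot; the bracketed values come from a 10^2 cfu per spot inoculum.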

Klebsiella pneumoniae [19] = assay: Minimum inhibitory concentration against Klebsiella pneumoniae A24(inoculum, 10e5 cfu per spot). Parentheses value indicate inoculum, 10e2 cfu per spot; assay type: functional; outline: as §3
Proteus mirabilis [20] = assay: Minimum inhibitory concentration against Proteus mirabilis A18(inoculum, 10e5 cfu per spot). Parentheses value indicate inoculum, 10e2 cfu per spot; assay type: functional; outline: as §3
Pseudomonas aeruginosa [21] = assay: Minimum inhibitory concentration against Pseudomonas aeruginosa A21(inoculum, 10e5 cfu per spot). Parentheses value indicate inoculum, 10e2 cfu per spot; assay type: functional; outline: as §3
Staphylococcus aureus [22] = assay: Minimum inhibitory concentration against Staphylococcus aureus A4(inoculum, 10e5 cfu per spot). Parentheses value indicate inoculum, 10e2 cfu per spot; assay type: functional; outline: as §3
Staphylococcus aureus [23] = assay: Minimum inhibitory concentration against Staphylococcus aureus A6(inoculum, 10e5 cfu per spot). Parentheses value indicate inoculum, 10e2 cfu per spot; assay type: functional; outline: as §3
Serratia marcescens [24] = assay: Minimum inhibitory concentration against Serratia marcescens A16(inoculum, 10e5 cfu per spot). Parentheses value indicate inoculum, 10e2 cfu per spot; assay type: functional; outline: as §3
Escherichia coli [25] = assay: Minimum inhibitory concentration against Escherichia coli A8(inoculum, 10e5 cfu per spot). Parentheses value indicate inoculum, 10e2 cfu per spot; assay type: functional; outline: as §3
Proteus vulgaris [26] = assay: Minimum inhibitory concentration against Proteus vulgaris Pv9(inoculum, 10e5 cfu per spot). Parentheses value indicate inoculum, 10e2 cfu per spot
Proteus mirabilis [27] = assay: Minimum inhibitory concentration against Proteus mirabilis A18 (inoculum, 10e5 cfu per spot); assay type: functional; outline: as §2
Staphylococcus aureus [28] = assay: Minimum inhibitory concentration against Staphylococcus aureus A5(inoculum, 10e5 cfu per spot); assay type: functional; conditions: in the assay text read “10e2 cfu per spot” for “10e5 cfu per spot”
Enterobacter cloacae [29] = assay: Minimum inhibitory concentration against Enterobacter cloacae A13(inoculum, 10e2 cfu per spot)

Structure (SMILES)	MIC (Escherichia coli [1])	MIC (Escherichia coli [2])	MIC (Escherichia coli [3])	MIC (Enterobacter cloacae [4])	MIC (Enterobacter cloacae [5])	MIC (Klebsiella aerogenes [6])	MIC (Klebsiella aerogenes [7])	MIC (Klebsiella pneumoniae [8])	MIC (Pseudomonas aeruginosa [10])	MIC (Staphylococcus aureus [11])	MIC (Staphylococcus aureus [12])	MIC (Streptococcus pyogenes)	MIC (Serratia marcescens [13])	MIC (Enterobacter cloacae [14])	MIC (Escherichia coli [15])	MIC (Proteus vulgaris [16])	MIC (Escherichia coli [17])	MIC (Proteus mirabilis [27])	also measured
CC(=O)OCC1=C(C(=O)OC(c2ccccc2)c2ccccc2)N2C(=O)[C@@H](Nc3nc4ccccc4[nH]3)C2SC1 (stereo not given in full)	< 0.03 mg/L	0.5 mg/L (≈ 0.902 µM)	2 mg/L (≈ 3.61 µM)	≥ 128 mg/L	2 mg/L (≈ 3.61 µM)	≥ 128 mg/L	2 mg/L (≈ 3.61 µM)	1 mg/L (≈ 1.8 µM)	≥ 128 mg/L	8 mg/L (≈ 14.4 µM)	2 mg/L (≈ 3.61 µM)	2 mg/L (≈ 3.61 µM)	64 mg/L (≈ 115 µM)	≥ 128 mg/L	0.25 mg/L (≈ 0.451 µM)	64 mg/L (≈ 115 µM)	2 mg/L (≈ 3.61 µM)		MIC (Proteus mirabilis [9]): 4 mg/L (≈ 7.21 µM)
CC1=C(C(=O)OC(c2ccccc2)c2ccccc2)N2C(=O)[C@@H](NC3=NC4CC4N3)C2SC1 (stereo not given in full)	0.5 mg/L (≈ 1.09 µM)	1 mg/L (≈ 2.17 µM)			1 mg/L (≈ 2.17 µM)	2 mg/L (≈ 4.34 µM)	2 mg/L (≈ 4.34 µM)					128 mg/L (≈ 278 µM)		2 mg/L (≈ 4.34 µM)	1 mg/L (≈ 2.17 µM)		1 mg/L (≈ 2.17 µM)		MIC (Enterobacter cloacae [18]): 4 mg/L (≈ 8.69 µM); MIC (Klebsiella pneumoniae [19]): 1 mg/L (≈ 2.17 µM); MIC (Proteus mirabilis [20]): > 256 mg/L; MIC (Pseudomonas aeruginosa [21]): 256 mg/L (≈ 556 µM); MIC (Staphylococcus aureus [22]): > 256 mg/L; MIC (Staphylococcus aureus [23]): > 256 mg/L; MIC (Serratia marcescens [24]): 4 mg/L (≈ 8.69 µM); MIC (Escherichia coli [25]): 2 mg/L (≈ 4.34 µM); MIC (Proteus vulgaris [26]): > 256 mg/L
CC1=C(C(=O)OC(c2ccccc2)c2ccccc2)N2C(=O)[C@@H](Nc3nc4ccccc4o3)C2SC1 (stereo not given in full)			> 1000 mg/L						> 1000 mg/L		8 mg/L (≈ 16.1 µM)	200 mg/L (≈ 402 µM)	> 1000 mg/L					1000 mg/L (≈ 2010 µM)	MIC (Staphylococcus aureus [28]): 8 mg/L (≈ 16.1 µM); MIC (Enterobacter cloacae [29]): 1000 mg/L (≈ 2010 µM)
CC1(C)S[C@@H]2[C@H](/N=C/N3CCCCCC3)C(=O)N2[C@H]1C(=O)O [AMDINOCILLIN]	0.004 mg/L (≈ 0.0123 µM)	0.03 mg/L (≈ 0.0922 µM)	0.06 mg/L (≈ 0.184 µM)	0.25 mg/L (≈ 0.768 µM)	0.03 mg/L (≈ 0.0922 µM)	4 mg/L (≈ 12.3 µM)	0.12 mg/L (≈ 0.369 µM)	0.03 mg/L (≈ 0.0922 µM)	> 256 mg/L	> 256 mg/L	16 mg/L (≈ 49.2 µM)	16 mg/L (≈ 49.2 µM)	128 mg/L (≈ 393 µM)	0.06 mg/L (≈ 0.184 µM)	0.03 mg/L (≈ 0.0922 µM)	64 mg/L (≈ 197 µM)	1 mg/L (≈ 3.07 µM)	32 mg/L (≈ 98.3 µM)	
CO/N=C(\C(=O)N[C@@H]1C(=O)N2C(C(=O)O)=C(COC(C)=O)CS[C@H]12)c1csc(N)n1 [CEFOTAXIME]	0.002 mg/L (≈ 0.00439 µM)	0.03 mg/L (≈ 0.0659 µM)	0.25 mg/L (≈ 0.549 µM)	256 mg/L (≈ 562 µM)	0.03 mg/L (≈ 0.0659 µM)	4 mg/L (≈ 8.78 µM)	0.06 mg/L (≈ 0.132 µM)	0.06 mg/L (≈ 0.132 µM)	128 mg/L (≈ 281 µM)	32 mg/L (≈ 70.3 µM)	4 mg/L (≈ 8.78 µM)	0.03 mg/L (≈ 0.0659 µM)	0.25 mg/L (≈ 0.549 µM)	32 mg/L (≈ 70.3 µM)	0.06 mg/L (≈ 0.132 µM)	0.5 mg/L (≈ 1.1 µM)	0.06 mg/L (≈ 0.132 µM)	0.06 mg/L (≈ 0.132 µM)	
